From ChEMBL document CHEMBL1156123, “A facile synthesis and biological activity of novel tetrahydrobenzo[4',5']thieno[3',2':5,6]pyrido[4,3-d]pyrimidin-4(3H)-ones” (Bioorg Med Chem Lett, 2009)
pIC50: −log10 of the molar value.

Experiments:
Botrytis cinerea = test: Antifungal activity against Botrytis cinerea at 50 mg/L relative to control; format: functional
Fusarium graminearum = test: Antifungal activity against Gibberella zeae at 50 mg/L relative to control; format: functional
[1] = test system: Botryosphaeria berengeriana; test: Antifungal activity against Botryosphaeria berengeriana at 50 mg/L relative to control; format: functional
Bipolaris maydis = test: Antifungal activity against Bipolaris maydis at 50 mg/L relative to control; format: functional
KB = test: Cytotoxicity against human KB cells after 72 hrs MTT assay; format: functional, cell-based
Summary of the method: (§1)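 MTT read-out after 72 h exposure to compound. KB are drug-sensitive human oral carcinoma cells. KBv200 are the vincristine-induced multidrug-resistant derivative overexpressing ABCB1. Values are means of three independent experiments, each run in quadruplicate, with coefficients of variation below 10%.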

[2] = Cytotoxicity against multi-drug resistant human KBv200 cells after 72 hrs by MTT assay; format: functional, cell-based; details: KBv200, 72 h; summary of the method: as §1
Rhizoctonia solani = test: Antifungal activity against Rhizoctonia solani at 50 mg/L relative to control; format: functional

Structure (SMILES) | inhibition at 50 µg/mL (Botrytis cinerea) [%] | inhibition at 50 µg/mL (Fusarium graminearum) [%] | inhibition at 50 µg/mL [1] [%] | inhibition at 50 µg/mL (Bipolaris maydis) [%] | pIC50 (KB) | pIC50 [2] | inhibition at 50 µg/mL (Rhizoctonia solani) [%]
Cc1ccc(Cl)c(Oc2nc3c(c(C)nc4sc5c(c43)CCCC5)c(=O)n2-c2ccccc2)c1 | 88 | 23 | 50 | 48 | < 4.00 | < 4.00 | 63
Cc1nc2sc3c(c2c2nc(Oc4ccc([N+](=O)[O-])cc4)n(-c4ccccc4)c(=O)c12)CCCC3 | 85 | 46 | 61 | 67 | < 4.00 | < 4.00 | 68
Cc1nc2sc3c(c2c2nc(Oc4ccc(Br)cc4)n(-c4ccccc4)c(=O)c12)CCCC3 | 83 | 65 | 83 | 81 | 4.16 | < 4.00 | 68
O=c1[nH]cc(F)c(=O)[nH]1 [FLUOROURACIL] |  |  |  |  | 4.90 |  | 
COc1cccc(Oc2nc3c(c(C)nc4sc5c(c43)CCCC5)c(=O)n2-c2ccccc2)c1 | 66 | 42 | 67 | 76 | < 4.00 | < 4.00 | 76
Cc1cccc(Oc2nc3c(c(C)nc4sc5c(c43)CCCC5)c(=O)n2-c2ccccc2)c1 | 99 | 65 | 78 | 81 | < 4.00 | < 4.00 | 91
Cc1nc2sc3c(c2c2nc(Oc4cccc(F)c4)n(-c4ccccc4)c(=O)c12)CCCC3 | 98 | 58 | 78 | 90 | < 4.00 | < 4.00 | 84
Cc1nc2sc3c(c2c2nc(Oc4ccc(F)cc4F)n(-c4ccccc4)c(=O)c12)CCCC3 | 78 | 38 | 50 | 71 | < 4.00 | < 4.00 | 63
CCCNc1nc2c(c(C)nc3sc4c(c32)CCCC4)c(=O)n1-c1ccccc1 | 57 | 20 | 29 | 47 | 4.76 | 4.60 | 24
Cc1ccc(Oc2nc3c(c(C)nc4sc5c(c43)CCCC5)c(=O)n2-c2ccccc2)cc1 | 80 | 31 | 56 | 76 | 4.32 | 4.17 | 61
CC(C)(C)C(=O)C(Oc1ccc(Cl)cc1)n1cncn1 (configuration not stated) [TRIADIMEFON] | 78 | 59 |  |  |  |  | 91
CCCCNc1nc2c(c(C)nc3sc4c(c32)CCCC4)c(=O)n1-c1ccccc1 | 100 | 83 | 76 | 79 | 4.49 | 4.48 | 89
Cc1nc2sc3c(c2c2nc(Oc4ccccc4)n(-c4ccccc4)c(=O)c12)CCCC3 | 85 | 15 | 56 | 76 | 4.27 | 4.21 | 65
Cc1nc2sc3c(c2c2nc(Oc4cc(F)cc(F)c4)n(-c4ccccc4)c(=O)c12)CCCC3 | 83 | 31 | 61 | 48 | 4.28 | 4.40 | 74
Cc1nc2sc3c(c2c2nc(Oc4ccc(F)cc4Cl)n(-c4ccccc4)c(=O)c12)CCCC3 | 88 | 54 | 67 | 67 | < 4.00 | < 4.00 | 79
Cc1cc(Oc2nc3c(c(C)nc4sc5c(c43)CCCC5)c(=O)n2-c2ccccc2)ccc1Cl | 73 | 31 | 39 | 52 | 4.07 | 4.14 | 22
